# Data from ChEMBL document CHEMBL3124818, “Synthesis and antimicrobial evaluation of amide derivatives of benzodifuran-2-carboxylic acid” (2014).
# Key:
# Assay type in all cases: functional
# [1] = tested on: Candida albicans; assay: Antifungal activity against Candida albicans by broth dilution method
# How it was run: (§1)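 Broth dilution screen. Compounds tested at 40 μg to 600 μg. MIC was read as the lowest concentration preventing visible growth. Solvent controls were included. Ciprofloxacin (antibacterial) and fluconazole (antifungal) were run under similar conditions as reference drugs.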
# [2] = tested on: Pseudomonas aeruginosa; assay: Antibacterial activity against Pseudomonas aeruginosa by broth dilution method; how it was run: as §1
# [3] = tested on: Escherichia coli; assay: Antibacterial activity against Escherichia coli by broth dilution method; how it was run: as §1
# [4] = tested on: Bacillus subtilis; assay: Antibacterial activity against Bacillus subtilis by broth dilution method; how it was run: as §1
# [5] = tested on: Staphylococcus aureus; assay: Antibacterial activity against Staphylococcus aureus by broth dilution method; how it was run: as §1
smiles,measurement,setting,value
Cc1ccc(NC(=O)c2oc3cc4occ(C)c4cc3c2C)cc1,MIC,[1],≥ 600 µg/mL
same,MIC,[2],≥ 600 µg/mL
same,MIC,[3],≥ 600 µg/mL
same,MIC,[4],200 µg/mL
same,MIC,[5],200 µg/mL
Cc1coc2cc3oc(C(=O)Nc4ccc(C(=O)O)cc4)c(C)c3cc12,MIC,[1],600 µg/mL
same,MIC,[2],600 µg/mL
same,MIC,[3],400 µg/mL
same,MIC,[4],160 µg/mL
same,MIC,[5],600 µg/mL
COc1ccc(NC(=O)c2oc3cc4occ(C)c4cc3c2C)cc1,MIC,[1],≥ 600 µg/mL
same,MIC,[2],≥ 600 µg/mL
same,MIC,[3],≥ 600 µg/mL
same,MIC,[4],400 µg/mL
same,MIC,[5],160 µg/mL
Cc1coc2cc3oc(C(=O)Nc4ccc(O)cc4)c(C)c3cc12,MIC,[1],≥ 600 µg/mL
same,MIC,[2],≥ 600 µg/mL
same,MIC,[3],600 µg/mL
same,MIC,[4],200 µg/mL
same,MIC,[5],600 µg/mL
Cc1coc2cc3oc(C(=O)Nc4ccc(Cl)cc4)c(C)c3cc12,MIC,[1],≥ 600 µg/mL
same,MIC,[2],≥ 600 µg/mL
same,MIC,[3],200 µg/mL
same,MIC,[4],200 µg/mL
same,MIC,[5],400 µg/mL
Cc1coc2cc3oc(C(=O)Nc4ccccc4)c(C)c3cc12,MIC,[1],600 µg/mL
same,MIC,[2],600 µg/mL
same,MIC,[3],600 µg/mL
same,MIC,[4],400 µg/mL
same,MIC,[5],600 µg/mL
Cc1coc2cc3oc(C(=O)N4CCOCC4)c(C)c3cc12,MIC,[1],≥ 600 µg/mL
same,MIC,[2],≥ 600 µg/mL
same,MIC,[3],600 µg/mL
same,MIC,[4],200 µg/mL
same,MIC,[5],400 µg/mL
Cc1coc2cc3oc(C(=O)N4CCCC4)c(C)c3cc12,MIC,[1],600 µg/mL
same,MIC,[2],≥ 600 µg/mL
same,MIC,[3],400 µg/mL
same,MIC,[4],400 µg/mL
same,MIC,[5],160 µg/mL
Cc1coc2cc3oc(C(=O)N4CCCCC4)c(C)c3cc12,MIC,[1],≥ 600 µg/mL
same,MIC,[2],≥ 600 µg/mL
same,MIC,[3],600 µg/mL
same,MIC,[4],200 µg/mL
same,MIC,[5],400 µg/mL
CCN(CC)C(=O)c1oc2cc3occ(C)c3cc2c1C,MIC,[1],600 µg/mL
same,MIC,[2],600 µg/mL
same,MIC,[3],400 µg/mL
same,MIC,[4],400 µg/mL
same,MIC,[5],160 µg/mL
Cc1coc2cc3oc(C(=O)N4CCc5ccccc5C4)c(C)c3cc12,MIC,[1],600 µg/mL
same,MIC,[2],≥ 600 µg/mL
same,MIC,[3],≥ 600 µg/mL
same,MIC,[4],160 µg/mL
same,MIC,[5],400 µg/mL
O=C(O)c1cn(C2CC2)c2cc(N3CCNCC3)c(F)cc2c1=O [CIPROFLOXACIN],MIC,[2],7.5 µg/mL
same,MIC,[3],15 µg/mL
same,MIC,[4],2 µg/mL
same,MIC,[5],5 µg/mL
OC(Cn1cncn1)(Cn1cncn1)c1ccc(F)cc1F [FLUCONAZOLE],MIC,[1],5 µg/mL
